Screening data deposited in PubChem BioAssay by The Scripps Research Institute Molecular Screening Center.
DAGLB inh = DAGLB lipase inhibitors, primary screen, biochemical, fluorescence, HTS | Diacylglycerol lipase-beta (Homo sapiens), Q8NCG7 | HEK293T DAGLB membrane lysate, EnzChek fluorogenic substrate | inhibition, % at 5.17 µM | hit rate 0.059% among 340,000 | AID 504411, 2011; in the data active means inhibition above about 34%
PLCg1 inh = PLC-gamma1 enzyme inhibitors, primary screen, biochemical, fluorescence, purified enzyme; 1-phosphatidylinositol 4,5-bisphosphate phosphodiesterase gamma-1 (Homo sapiens), P19174; fluorogenic substrate; inhibition, % at 12.2 µM; hit rate 0.84% among 370,000; in the data active means inhibition above about 9.5%
TbMetRS inhib = T. brucei MetRS inhibitors, primary screen, biochemical, luminescence | inhibition, % at 11.9 µM | hit rate 0.4% among 360,000 | methionyl-tRNA synthetase (Trypanosoma brucei brucei) | purified T. brucei MetRS, ATP depletion, Kinase-Glo luminescence;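 active means inhibition above a per-plate cutoff of the control wells' mean inhibition plus 3 SD, cut at about 5.5% in these data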
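Test system – parasite MetRS enzyme · Reagent – substrates ATP, L-methionine and bulk Escherichia coli tRNA · Doses – 11.9 µM compound single dose, 0.9% DMSO · Times – 15 min enzyme-compound preincubation, 2 h reaction, 10 min detection, 25 °C · Signal – Kinase-Glo luminescence, ATP depletion format · Controls – DMSO-only wells as low control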
PLCb3 inh = human PLC-beta3 inhibitors, primary screen, biochemical, fluorescence; 1-phosphatidylinositol 4,5-bisphosphate phosphodiesterase beta-3 (Homo sapiens), Q01970; Purified PLC-beta3, fluorogenic substrate; inhibition, % at 12.2 µM; hit rate 0.18% among 370,000
Target sequence (Q01970 whole entry, looked up): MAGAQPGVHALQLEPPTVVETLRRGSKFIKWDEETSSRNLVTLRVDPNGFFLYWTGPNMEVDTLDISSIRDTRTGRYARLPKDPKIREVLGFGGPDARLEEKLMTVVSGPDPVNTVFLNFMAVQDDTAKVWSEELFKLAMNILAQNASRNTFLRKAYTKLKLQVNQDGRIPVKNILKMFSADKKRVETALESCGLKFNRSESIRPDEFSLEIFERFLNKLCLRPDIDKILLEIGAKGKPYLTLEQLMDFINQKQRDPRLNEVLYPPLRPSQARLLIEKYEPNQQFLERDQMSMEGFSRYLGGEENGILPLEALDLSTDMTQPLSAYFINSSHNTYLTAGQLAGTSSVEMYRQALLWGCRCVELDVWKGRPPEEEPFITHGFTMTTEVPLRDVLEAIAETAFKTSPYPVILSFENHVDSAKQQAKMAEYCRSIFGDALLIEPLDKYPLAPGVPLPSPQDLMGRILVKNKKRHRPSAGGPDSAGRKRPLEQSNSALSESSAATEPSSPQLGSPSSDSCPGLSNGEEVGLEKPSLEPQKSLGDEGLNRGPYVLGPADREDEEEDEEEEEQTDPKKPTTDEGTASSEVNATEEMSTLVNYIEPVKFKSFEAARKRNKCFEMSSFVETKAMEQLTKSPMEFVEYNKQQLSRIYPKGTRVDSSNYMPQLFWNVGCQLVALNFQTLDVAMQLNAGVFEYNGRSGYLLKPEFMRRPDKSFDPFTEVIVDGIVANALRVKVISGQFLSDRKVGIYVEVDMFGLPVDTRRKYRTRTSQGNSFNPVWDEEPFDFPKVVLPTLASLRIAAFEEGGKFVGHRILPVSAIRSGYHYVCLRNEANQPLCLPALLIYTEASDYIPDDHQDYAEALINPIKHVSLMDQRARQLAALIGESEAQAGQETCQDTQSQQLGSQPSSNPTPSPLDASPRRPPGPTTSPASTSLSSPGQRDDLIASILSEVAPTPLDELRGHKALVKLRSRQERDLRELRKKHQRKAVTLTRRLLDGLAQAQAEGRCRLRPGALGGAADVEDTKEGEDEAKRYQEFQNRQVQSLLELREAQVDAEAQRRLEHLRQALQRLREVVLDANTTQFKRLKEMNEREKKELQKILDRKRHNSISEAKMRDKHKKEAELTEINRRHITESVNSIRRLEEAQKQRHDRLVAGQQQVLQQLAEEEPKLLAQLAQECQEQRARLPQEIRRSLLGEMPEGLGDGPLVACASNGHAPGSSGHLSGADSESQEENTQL
sPLA2-III inh = human group III sPLA2 inhibitors, primary screen, biochemical, QFRET, BODIPY PC-A2 liposome substrate. Group 3 secretory phospholipase A2 (Homo sapiens), Q9NZ20. inhibition, % at 12.2 µM. QFRET BODIPY PC-A2 liposome hydrolysis, fluorescence. hit rate 0.56% among 370,000;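 active means inhibition above mean plus 3 SD of compounds lying within the high and low control bounds, cut at about 19% in these data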
PLCg1 ctr = PLC-gamma1 enzyme inhibitors, counter-screen for PLC-beta3 inhibitor project, biochemical, fluorescence. hit rate 3.1% among 3,300. shares compounds with PLCg1 inh. purified PLC-gamma1, fluorogenic substrate. inhibition, % at 12.3 µM; in the data active means inhibition above about 9.5%
PLCbeta3 conf = PLC-beta3 inhibitor confirmation, biochemical, fluorescence, purified enzyme. fluorogenic substrate fluorescence. hit rate 1% among 3,300. inhibition, % at 12.3 µM. shares compounds with PLCg1 inh
Of the large screens only hits and unclear results are named; the others gave an inactive call (follow-up assays come after a bar, where shown). Rows were chosen to be rich in hits. Some 1.9% of all compounds tested hit in one or more screens of this group. Unless noted, no stated cut-off is given here; in the data, active means inhibition above about 11%; inactive means the rest.

O=C(Nc1ccc2c(c1)OCO2)c1cnn2c1NC(c1ccco1)CC2C(F)(F)F (stereo not given)	PLCg1 inh 10 | PLCg1 ctr inactive | PLCbeta3 conf inactive
CCN(CC(=O)Nc1cccc(F)c1)CC(=O)Nc1ccccc1OC	PLCg1 inh 9.8 | PLCg1 ctr inactive | PLCbeta3 conf inactive
O=C(CN1CCOCC1)Nc1ccc(Cl)c(Cl)c1	none (no result: PLCg1 inh, PLCb3 inh, sPLA2-III inh)
Cc1csc(NC(=O)CSc2nnc(-c3ccc(Cl)cc3)n2N)n1	PLCg1 inh 10.3 | PLCg1 ctr inactive | PLCbeta3 conf inactive
CCCC1CCC2(CC1)CCC2OC(=S)NCc1ccc(Cl)cc1 (stereo not given)	none (no result: DAGLB inh, TbMetRS inhib)
O=C(CC1SC(=Nc2ccccc2)N(CCc2ccccn2)C1=O)Nc1ccc(F)cc1 (stereo not given)	PLCg1 inh 9.8 | PLCg1 ctr inactive | PLCbeta3 conf inactive
COC(=O)C1=C(C)N(C)C(=NCc2cccc(C(F)(F)F)c2)NC1c1ccccc1 (stereo not given)	none (no result: DAGLB inh, TbMetRS inhib)
COc1ccc(N2C(=O)C(Cl)=C(Nc3ccccc3O)C2=O)cc1	none
CCCNc1ncnc2nc[nH]c12	none
O=C(NCCc1c[nH]c2ccccc12)OCc1cn(Cc2cccc(C(F)(F)F)c2)nn1	none (no result: DAGLB inh, TbMetRS inhib)
C=CC[C@H]1c2ccccc2[C@H]2N3N=Cc4ccccc4[C@H]3[C@H](CCCC)C(=O)N2N1C(=O)NCc1ccccc1	none (no result: DAGLB inh, TbMetRS inhib)
COCCN1CCCc2nc(-c3ccc(Br)cc3)ccc21	none (no result: DAGLB inh, TbMetRS inhib)
CCOc1c(Cl)cc(CNCC(C)C)cc1OC	none
COCCCNC(=O)c1ccc(Cn2c(=O)c3ccccc3n(CC(=O)NCCc3ccc(OC)c(OC)c3)c2=O)cc1	none
COc1ccc(C2NC(=S)N(Cc3ccc(Cl)cc3)C(C)=C2C(C)=O)cc1 (stereo not given)	none (no result: DAGLB inh, TbMetRS inhib)
Cc1ccc([C@H]2N[C@]3(CCCN(Cc4ccco4)C3=O)[C@H]3C(=O)N(Cc4ccccc4)C(=O)[C@@H]23)cc1	PLCg1 inh 12.2 | PLCg1 ctr inactive | PLCbeta3 conf inactive
O=C(NC1CCCCC1)C(c1cccnc1)N(C(=O)c1csnn1)c1ccccc1 (stereo not given)	none
Nc1nonc1C(=O)NCCNCc1cc(Br)ccc1OCc1ccccc1F	PLCg1 inh 9.8, PLCb3 inh 11.2 | PLCg1 ctr inactive | PLCbeta3 conf inactive
Cn1cccc1C(=O)OCC(=O)Nc1cccc(S(=O)(=O)N2CCOCC2)c1	PLCg1 inh 11.1 | PLCg1 ctr inactive | PLCbeta3 conf inactive
COc1cc(/C=N/NC(=O)c2cccnc2)ccc1OCC(=O)Nc1c(C)cc(C)cc1C	PLCg1 inh 10.2 | PLCg1 ctr inactive | PLCbeta3 conf inactive
CC(=O)c1ccc(N2CCN(C(=O)C(=O)c3c(C)[nH]c4ccccc34)CC2)cc1	none
COc1ccc2c(c1)CN1C(=O)N(Cc3ccc(F)cc3)S(=O)(=O)CC21 (stereo not given)	none (no result: DAGLB inh, TbMetRS inhib)
CCc1cccc(NC(=O)CN(c2ccc(OC)cc2)S(=O)(=O)c2c(C)n[nH]c2C)c1	PLCg1 inh 13.9, PLCb3 inh 10.6 | PLCg1 ctr 16.4 | PLCbeta3 conf 13.1
O=[N+]([O-])c1ccc(N2CCN(Cc3ccc4c(c3)OCO4)CC2)nc1	none
COc1ccc(-c2ccc(C(=O)Nc3cccc(C(C)=O)c3)c3occc23)c(C)c1	none (no result: DAGLB inh)
COc1ccc(OC)c(NC(=O)NCCc2c[nH]c3ccccc23)c1	PLCg1 inh 12.4 | PLCg1 ctr inactive | PLCbeta3 conf inactive
COc1ccc(OCc2cc(C(=O)NC(C)Cn3cncn3)no2)c(Cl)c1 (stereo not given)	PLCg1 inh 10.7 | PLCg1 ctr inactive | PLCbeta3 conf inactive
O=C(OC12CCCN(C1)/C(=C/c1cccc(Cl)c1)C2)c1cccc(F)c1 (stereo not given)	none (no result: DAGLB inh, TbMetRS inhib)
CC12CCC(C(=O)Nc3nccs3)(OC1=O)C2(C)C (stereo not given)	PLCg1 inh 10.2 | PLCg1 ctr inactive | PLCbeta3 conf inactive
COc1ccc(CN2CN3Cc4cc(F)ccc4C3CS2(=O)=O)cc1 (stereo not given)	none (no result: DAGLB inh, TbMetRS inhib)
CCOC(=O)C1(CC2CCCCO2)CCN(S(=O)(=O)c2c(C)nn(C)c2C)CC1 (stereo not given)	PLCg1 inh 12.9, PLCb3 inh 13.1 | PLCg1 ctr inactive | PLCbeta3 conf inactive
COc1cccc(NC(=O)N(Cc2cc3cc(C)cc(C)c3[nH]c2=O)CC2COCCO2)c1 (stereo not given)	PLCg1 inh 11.3 | PLCg1 ctr inactive | PLCbeta3 conf inactive
O=c1c2cc(N3CCOCC3)ccc2[nH]c(=S)n1Cc1ccco1	none
O=c1[nH]c(-c2ccccn2)nc(C(F)(F)F)c1Br	PLCg1 inh 11 | PLCg1 ctr inactive | PLCbeta3 conf inactive
Cc1ccc(C2CC2C(=O)NNC(=S)Nc2cccc(C)c2)cc1 (stereo not given)	none
O=C(c1cnc2c(c1)COc1ccc(Cl)cc1-2)c1ccccc1O	PLCg1 inh 12.2 | PLCg1 ctr inactive | PLCbeta3 conf inactive
O=C(Nc1ccccc1F)Nc1cc(S(=O)(=O)N2CCOCC2)ccc1N1CCCC1	none
O=C(NCc1ccco1)c1cccc(F)c1	PLCg1 inh 10 | PLCg1 ctr inactive | PLCbeta3 conf inactive
COC(=O)C(Cc1ccc(O)cc1)NC(=O)C(C)NC(=O)c1ccc(C(C)(C)C)cc1 (stereo not given)	PLCg1 inh 9.7 | PLCg1 ctr inactive | PLCbeta3 conf inactive
CCN(CC)C(=O)CSc1nnc(-c2ccc(C(C)(C)C)cc2)n1Cc1ccco1	none (no result: DAGLB inh, TbMetRS inhib)
O=S(=O)(c1ccccc1)N1N=C(c2cccs2)CC1c1ccc(F)cc1 (stereo not given)	PLCb3 inh 12 | PLCg1 ctr inactive | PLCbeta3 conf inactive
CCn1c2ccccc2c2cc(C=Nn3c(-c4ccccc4C)n[nH]c3=S)ccc21	none (no result: DAGLB inh, TbMetRS inhib)
Cc1ccccc1NC(=O)[C@H]1CC(=O)O[C@@H]1c1ccccc1	none (no result: DAGLB inh, TbMetRS inhib)
